From ChEMBL document CHEMBL4842312, “Phenoxazine nucleoside derivatives with a multiple activity against RNA and DNA viruses” (Eur J Med Chem, 2021)
≈ marks a conversion by molar mass, not a printed value.

Legend:
[1] = Selectivity index, ratio of CC50 for human HEL cells to EC50 for Antiviral activity against Human cytomegalovirus Davis; type: toxicity; conditions: read-out: Ratio CC50/EC50
[2] = tested on: Tick-borne encephalitis virus; assay: Antiviral activity against Tick-borne encephalitis virus infected in pig PEK cells assessed as reduction in virus plaque formation preincubated with virus for 1 hr followed by cell infection and measured after 1 hr by crystal violet staining based assay; type: functional, organism-based
Human betaherpesvirus 5 [3] = assay: Antiviral activity against Human cytomegalovirus Davis; type: functional, organism-based; conditions: Human betaherpesvirus 5, Davis
Outline: (§1)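 Confluent HEL cultures received 100 CCID50 or 20 PFU of virus, with 2 h adsorption before inoculum removal. Cells were then incubated with compound from 100 μM downward. Cytopathicity or plaques were scored once untreated infected controls reached completion.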

Vero = assay: (§2) Cytotoxicity in African green monkey Vero cells assessed as reduction in cell viability measured after 5 days by resazurin dye based assay; conditions: chlorocebus sabaeus, vero, 120 h; time 5 day
Outline: (§3)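 Cells (about 10⁵/well, 5% FBS) were added to two-fold compound dilutions (eight concentrations from 100 μM; DMSO control) and held 5 days at 36.5 °C in CO2. Medium was then replaced with resazurin (25 μg/mL) for 4 h and stopped with SDS. Fluorescence was read at Ex 525 / Em 580–640 nm, with background wells without resazurin subtracted. Done in two replicates; CC50 calculated.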

Chikungunya virus = assay: Antiviral activity against Chikungunya virus infected in African green monkey Vero cells assessed as reduction in virus plaque formation preincubated with virus for 1 hr followed by cell infection and measured after 1 hr by crystal violet staining based assay; type: functional, organism-based
[4] = Selectivity index, ratio of CC50 for African green monkey Vero cells to EC50 for Antiviral activity against Chikungunya virus infected in African green monkey Vero cells; type: toxicity; conditions: read-out: Ratio CC50/EC50
[5] = tested on: Respiratory syncytial virus; assay: Antiviral activity against Respiratory syncytial virus assessed as reduction in virus-induced cytopathic effect by MTS assay; type: functional, organism-based; conditions: human respiratory syncytial virus
[6] = Selectivity index, ratio of CC50 for human HEL cells to EC50 for Antiviral activity against Human cytomegalovirus AD169; type: toxicity; conditions: read-out: Ratio CC50/EC50
Influenza A virus = assay: Antiviral activity against Influenza A virus (H1N1) infected in MDCK cells assessed as reduction in cytopathic effect preincubated with cells for 1 hrs followed by viral addition and measured after 24 hrs by Reed-Muench method; type: functional, organism-based
Outline: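 MDCK monolayers were pre-incubated 1 h at 37 °C with 3-fold compound dilutions (from 2 mg/mL DMSO stock), then infected at MOI 1 for 24 h. Supernatant yield was titrated by 10-fold dilutions on fresh MDCK for 72 h. Titre was read by hemagglutination with 1% chicken erythrocytes and calculated by Reed-Muench as TID50 per 100 μL.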

SARS-CoV-2 = assay: Antiviral activity against SARS COV-2 infected in monkey vero cells assessed as reduction in virus-induced cytopathic effect preincubated with virus for 1 hr followed by cell infection and measured after 5 days by microscopic analysis; type: functional, organism-based; conditions: Severe acute respiratory syndrome coronavirus 2, Vero
MDCK = assay: (§4) Cytotoxicity in dog MDCK cells assessed as reduction in cell viability measured after 3 days by beckman coulter counting method; type: cell-based, Canis lupus familiaris; conditions: mdck, 72 h, time 3 day
Outline: (§5)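 Cells were seeded at 5 × 10³/well, grown 24 h, then exposed to compound from 100 μM downward for 3 days at 37 °C. Cell number was counted with a Coulter counter.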

Human alphaherpesvirus 3 [7] = assay: Antiviral activity against thymidine kinase deficient Varicella zoster virus; type: functional, organism-based; outline: as §1
[8] = Cytotoxicity in pig PEK cells assessed as reduction in cell viability measured after 5 days by resazurin dye based assay; parameters: species or system Sus scrofa, Kidney; conditions: 120 h, time 5 day; outline: as §3
Human betaherpesvirus 5 [9] = assay: Antiviral activity against Human cytomegalovirus AD169; type: functional, organism-based; conditions: Human betaherpesvirus 5, AD169; outline: as §1
Powassan virus = assay: Antiviral activity against Powassan virus infected in pig PEK cells assessed as reduction in virus plaque formation preincubated with virus for 1 hr followed by cell infection and measured after 1 hr by crystal violet staining based assay; type: functional, organism-based
[10] = Selectivity index, ratio of CC50 for pig PEK cells to EC50 for Antiviral activity against Tick-borne virus encephalitis infected in pig PEK cells; type: toxicity, cell-based; conditions: read-out: Ratio CC50/EC50
HEp-2 = assay: Cytotoxicity in human Hep2 cells assessed as reduction in cell viability measured after 3 days by beckman coulter counting method; type: functional; conditions: HEp-2, 72 h, time 3 day
Outline: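 Hep2 cells seeded at 5 × 10³ cells/well and allowed to grow 24 h, then exposed to compound dilutions starting at 100 μM for 3 days at 37 °C. Cell number measured by Coulter counter.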

Human alphaherpesvirus 3 [11] = assay: Antiviral activity against thymidine kinase positive Varicella zoster virus; type: functional, organism-based; outline: as §1
[12] = Selectivity index, ratio of CC50 for pig PEK cells to EC50 for Antiviral activity against Powassan virus infected in pig PEK cells; type: toxicity, cell-based; conditions: read-out: Ratio CC50/EC50
[13] = Selectivity index, ratio of CC50 for human HEL cells to EC50 for antiviral activity against thymidine kinase deficient Varicella zoster virus; type: toxicity; conditions: read-out: Ratio CC50/EC50
[14] = Selectivity index, ratio of CC50 for human HEL cells to EC50 for antiviral activity against thymidine kinase positive Varicella zoster virus; type: toxicity; conditions: read-out: Ratio CC50/EC50
HEL = assay: Cytotoxicity against human HEL cells assessed as reduction in cell viability measured after 3 days by beckman coulter counting method; type: cell-based; conditions: 72 h, time 3 day; outline: as §5
[15] = Selectivity index, ratio of CC50 for dog MDCK cells to EC50 for Influenza A virus (A/California/07/09(H1N1)) infected in MDCK cells; type: toxicity, cell-based; conditions: read-out: Ratio CC50/EC50
Human alphaherpesvirus 3 [16] = assay: Antiviral activity against wild type Varicella zoster virus infected in HEL cells assessed as reduction in viral plaque formation incubated for 2 hrs; type: functional, organism-based; conditions: Human alphaherpesvirus 3, HEL; outline: as §1
Human alphaherpesvirus 3 [17] = assay: Antiviral activity against thymidine kinase deficient Varicella zoster virus infected in HEL cells assessed as reduction in viral plaque formation incubated for 2 hrs; type: functional, organism-based; conditions: Human alphaherpesvirus 3, HEL; outline: as §1
Human alphaherpesvirus 3 [18] = assay: Antiviral activity against Varicella zoster virus assessed as inhibition of viral replication; type: functional, organism-based
[19] = tested on: Tick-borne encephalitis virus; assay: Antiviral activity against Tick-borne encephalitis virus infected in PEK cells assessed as reduction in viral plaque formation incubated for 1 hr by Reed-Muench method; type: functional, organism-based
[20] = Selectivity index, ratio of CC50 for human Hep2 cells to EC50 for Respiratory syncytial virus; type: toxicity; conditions: read-out: Ratio CC50/EC50
[21] = as §2; conditions: chlorocebus sabaeus, Vero cells; time 5 day; outline: as §3
[22] = as §4; type: cell-based, Canis lupus familiaris; conditions: MDCK cells, time 3 day; outline: as §5
Human alphaherpesvirus 2 = assay: Antiviral activity against Herpes simplex virus 2 infected in HEL cells assessed as reduction in viral plaque formation; type: functional; outline: as §1
Human alphaherpesvirus 1 = assay: Antiviral activity against Herpes simplex virus 1 infected in HEL cells assessed as reduction in viral plaque formation; type: functional; outline: as §1
Human alphaherpesvirus 3 [23] = assay: Antiviral activity against Varicella zoster virus infected in HEL cells assessed as reduction in viral plaque formation; type: functional; outline: as §1
Human betaherpesvirus 5 [24] = assay: Antiviral activity against cytomegalovirus infected in HEL cells assessed as reduction in viral plaque formation; type: functional
Outline: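 Confluent HEL cultures infected with 20 PFU of CMV (AD-169 or Davis), 2 h adsorption, inoculum removed, then compounds added at varying concentrations from 100 μM. Plaques scored once complete in untreated infected controls.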

[25] = Selectivity index, ratio of CC50 for pig PEK cells to EC50 for Antiviral activity against Omsk hemorrhagic fever virus infected in pig PEK cells; type: toxicity, cell-based; conditions: read-out: Ratio CC50/EC50
[26] = tested on: Omsk hemorrhagic fever virus; assay: Antiviral activity against Omsk hemorrhagic fever virus infected in pig PEK cells assessed as reduction in virus plaque formation preincubated with virus for 1 hr followed by cell infection and measured after 1 hr by crystal violet staining based assay; type: functional, organism-based

SMILES | selectivity ratio [1] | EC50 [2] [µM] | EC50 (Human betaherpesvirus 5 [3]) [µM] | CC50 (Vero) [µM] | EC50 [5] [µM] | EC50 (Influenza A virus) [µM] | EC50 (SARS-CoV-2) [µM] | CC50 (MDCK) [µM] | EC50 (Human alphaherpesvirus 3 [7]) [µM] | CC50 [8] [µM] | EC50 (Human betaherpesvirus 5 [9]) [µM] | EC50 (Powassan virus) [µM] | CC50 (HEp-2) [µM] | EC50 (Human alphaherpesvirus 3 [11]) [µM] | selectivity ratio [12] | CC50 (HEL) [µM] | other results
CCCCCCCCOc1ccc2c(c1)Nc1nc(=O)n([C@H]3C[C@H](O)[C@@H](CO)O3)cc1O2 | > 2 | 2.8 | 42.3 | > 100 | > 100 | 82 | > 100 | > 100 | 15.9 | > 100 | 54.7 | 1.5 | > 100 | 0.42 | > 66 | > 100 | EC50 (Chikungunya virus): 2.5 µM; selectivity ratio [4]: > 40; selectivity ratio [6]: > 2; selectivity ratio [10]: > 35; selectivity ratio [13]: > 6; selectivity ratio [14]: > 238
CCCCCCCCCCOc1ccc2c(c1)Nc1nc(=O)n([C@H]3C[C@H](O)[C@@H](CO)O3)cc1O2 | 5 | 40 | 10.4 | > 100 | > 100 | 3.4 | > 100 | > 100 | 15.2 | > 100 | > 100 | 4.4 | > 100 | 0.68 | > 22 | 50.3 | selectivity ratio [15]: > 29; selectivity ratio [13]: 3
O=c1nc2c(cn1[C@H]1C[C@H](O)[C@@H](CO)O1)Oc1ccccc1N2 | – | – | – | – | – | – | – | – | – | – | – | – | – | – | – | – | EC50 (Human alphaherpesvirus 3 [16]): 0.06 µM; EC50 (Human alphaherpesvirus 3 [17]): 10 µM
O=c1[nH]c(=O)n([C@H]2C[C@H](O)[C@@H](CO)O2)cc1/C=C/Br [BRIVUDINE] | – | – | – | – | – | – | – | – | 0.42 | – | – | – | – | 0.034 | – | > 300 | EC50 (Human alphaherpesvirus 3 [18]): 3.4 µM
COc1ccc(C(OC[C@H]2O[C@@H](n3cc4c(nc3=O)Nc3ccccc3O4)C[C@@H]2O)(c2ccccc2)c2ccc(OC)cc2)cc1 | – | – | – | – | – | – | – | – | – | – | – | – | – | – | – | – | EC50 [19]: 0.4 µM
O=c1nc2c(cn1[C@H]1C=C[C@@H](O)C1)Oc1ccccc1N2 | – | – | > 100 | – | 11 | – | > 100 | – | 64.4 | – | > 20 | – | 80 | > 100 | – | > 100 | selectivity ratio [20]: 7; CC50 at 120 h [21]: > 100 µM; CC50 at 72 h [22]: > 100 µM
Cc1cn2c(=O)c3ncn(COCCO)c3nc2[nH]1 | – | – | – | – | – | – | – | – | – | – | – | – | – | – | – | – | MIC (Human alphaherpesvirus 2): 1.52 µM (≈ 0.4 µg/mL); MIC (Human alphaherpesvirus 1): 1.52 µM (≈ 0.4 µg/mL)
Cc1cn2c(=O)c3ncn(COC(CO)CO)c3nc2[nH]1 | – | – | – | – | – | – | – | – | – | – | – | – | – | – | – | – | MIC (Human alphaherpesvirus 2): 0.07 µM (≈ 0.0205 µg/mL); MIC (Human alphaherpesvirus 3 [23]): 14.3 µM (≈ 4.19 µg/mL); MIC (Human alphaherpesvirus 1): 0.07 µM (≈ 0.0205 µg/mL); MIC (Human betaherpesvirus 5 [24]): 14.3 µM (≈ 4.19 µg/mL)
COc1ccc(C(OCCOCn2cc3c(nc2=O)N(C)c2ccccc2O3)(c2ccccc2)c2ccc(OC)cc2)cc1 | > 2 | 16 | 44.7 | > 100 | > 100 | 79 | > 100 | > 100 | > 20 | > 100 | 48.9 | 8 | > 100 | > 20 | > 12 | > 100 | selectivity ratio [25]: > 32; EC50 (Chikungunya virus): 6.1 µM; selectivity ratio [4]: > 16; selectivity ratio [6]: > 2; EC50 [26]: 3.1 µM; selectivity ratio [10]: > 6
